Laboratory results as given in ChEMBL document CHEMBL3525967, “In vitro glucuronidation of the antibacterial triclocarban and its oxidative metabolites” (Drug Metab Dispos, 2012).

What was measured:
[1] = Drug excretion in monkey urine; format: ADME, tissue-based, Macaca mulatta; settings: rhesus monkey, read-out: Drug excretion
[2] = Drug metabolism in human kidney microsomes assessed as N-glucuronide-triclocarban formation incubated for 5 mins prior to UDPGA addition measured after 5 to 30 mins by LC-UV analysis; format: ADME
Procedure, shortened: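 Pooled human kidney or liver microsomes (liver: 25 mixed-gender donors), 5 µg protein, in 200 µL 100 mM potassium phosphate pH 7.4. Alamethicin pre-treated on ice 15 min. Final 10 µM TCC (2% DMSO), with 10 mM MgCl2 and 10 mM saccharolactone, preincubated 5 min at 37 °C. Started with UDPGA (20 mM stock). Sampled at 5, 10, 15 and 30 min into ACN containing 1 µM DCC internal standard.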

[3] = molecular target: T1, UDP-glucuronosyltransferase 2B4 (Homo sapiens, UniProt P06133); assay: Drug metabolism assessed as human UGT2B4-mediated N-glucuronide-triclocarban formation expressed in baculovirus infected insect sf9 cells incubated for 5 mins prior to UDPGA addition measured after 5 to 30 mins by LC-UV analysis; format: ADME
T1 sequence (P06133 whole entry): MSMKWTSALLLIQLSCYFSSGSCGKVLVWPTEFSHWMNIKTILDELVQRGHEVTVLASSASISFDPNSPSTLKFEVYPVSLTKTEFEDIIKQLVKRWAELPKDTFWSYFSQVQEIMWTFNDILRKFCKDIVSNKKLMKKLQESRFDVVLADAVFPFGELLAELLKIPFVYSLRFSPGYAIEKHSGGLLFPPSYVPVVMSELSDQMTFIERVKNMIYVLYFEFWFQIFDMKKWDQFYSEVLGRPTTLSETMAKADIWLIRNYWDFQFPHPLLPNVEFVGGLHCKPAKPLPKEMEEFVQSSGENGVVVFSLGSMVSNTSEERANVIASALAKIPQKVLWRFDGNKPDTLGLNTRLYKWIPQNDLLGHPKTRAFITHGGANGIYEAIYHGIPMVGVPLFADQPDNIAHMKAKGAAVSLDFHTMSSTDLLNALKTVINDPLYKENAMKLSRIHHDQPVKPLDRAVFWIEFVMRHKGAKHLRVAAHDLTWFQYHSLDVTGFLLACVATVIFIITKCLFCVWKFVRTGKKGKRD
Procedure, shortened: (§1)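 Microsomes or UGT Supersomes (5 µg protein) were held 15 min on ice with alamethicin in 100 mM potassium phosphate pH 7.4. TCC was added at 10 µM (2% DMSO) with 10 mM MgCl2 and 10 mM saccharolactone, pre-warmed 5 min at 37 °C, then started with UDPGA. Samples at 5, 10, 15 and 30 min were quenched in ACN. Product was read by LC-UV at 265 nm; rate came from regression over time, three incubations.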

[4] = molecular target: T2, UDP-glucuronosyltransferase 2B15 (Homo sapiens, UniProt P54855); assay: Drug metabolism assessed as human UGT2B15-mediated N-glucuronide-triclocarban formation expressed in baculovirus infected insect sf9 cells incubated for 5 mins prior to UDPGA addition measured after 5 to 30 mins by LC-UV analysis; format: ADME; procedure, shortened: as §1
T2 sequence (P54855 whole entry): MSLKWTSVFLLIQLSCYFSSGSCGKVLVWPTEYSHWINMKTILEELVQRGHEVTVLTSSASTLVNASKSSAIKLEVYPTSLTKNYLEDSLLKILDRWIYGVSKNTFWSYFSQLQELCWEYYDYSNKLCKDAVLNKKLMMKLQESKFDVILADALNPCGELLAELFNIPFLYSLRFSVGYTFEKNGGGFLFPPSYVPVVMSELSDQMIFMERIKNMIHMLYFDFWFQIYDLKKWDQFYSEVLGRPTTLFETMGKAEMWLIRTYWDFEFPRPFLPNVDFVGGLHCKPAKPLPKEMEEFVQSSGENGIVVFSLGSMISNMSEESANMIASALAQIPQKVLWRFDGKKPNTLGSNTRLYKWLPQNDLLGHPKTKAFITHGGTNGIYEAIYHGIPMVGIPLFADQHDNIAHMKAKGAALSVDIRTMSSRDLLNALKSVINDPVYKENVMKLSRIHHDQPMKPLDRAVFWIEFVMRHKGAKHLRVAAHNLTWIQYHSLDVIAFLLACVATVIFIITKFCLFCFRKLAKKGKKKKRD

[5] = Drug excretion in Swiss webster mouse urine assessed as 3'-O-glucuronide-triclocarban formation at 5 mg/kg, po by LC-MS analysis; format: ADME, organism-based; parameters: dose 5 mg/kg, route oral; settings: in vivo
Procedure, shortened: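 Mice were housed two per metabolic cage, with blank urine collected over the 24 h before dosing. TCC was given by oral gavage as a 1 mg/mL solution in 20/80 DMSO/PEG400 (v/v) at 5 mg/kg. Urine was collected at 0-24 h and 24-48 h and analysed by online LC-MS. Values are the mean of two independent experiments.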

[6] = Drug excretion in Sprague-Dawley rat urine assessed as 2'-O-glucuronide-triclocarban formation at 1 mg/kg, po by LC-MS analysis; format: ADME, organism-based; parameters: dose 1 mg/kg, route oral; settings: in vivo
[7] = molecular target: T3, UDP-glucuronosyltransferase 1A8 (Homo sapiens, UniProt Q9HAW9); assay: Drug metabolism assessed as human UGT1A8-mediated N'-glucuronide-triclocarban formation expressed in baculovirus infected insect sf9 cells incubated for 5 mins prior to UDPGA addition measured after 5 to 30 mins by LC-UV analysis; format: ADME; procedure, shortened: as §1
T3 sequence (Q9HAW9 whole entry): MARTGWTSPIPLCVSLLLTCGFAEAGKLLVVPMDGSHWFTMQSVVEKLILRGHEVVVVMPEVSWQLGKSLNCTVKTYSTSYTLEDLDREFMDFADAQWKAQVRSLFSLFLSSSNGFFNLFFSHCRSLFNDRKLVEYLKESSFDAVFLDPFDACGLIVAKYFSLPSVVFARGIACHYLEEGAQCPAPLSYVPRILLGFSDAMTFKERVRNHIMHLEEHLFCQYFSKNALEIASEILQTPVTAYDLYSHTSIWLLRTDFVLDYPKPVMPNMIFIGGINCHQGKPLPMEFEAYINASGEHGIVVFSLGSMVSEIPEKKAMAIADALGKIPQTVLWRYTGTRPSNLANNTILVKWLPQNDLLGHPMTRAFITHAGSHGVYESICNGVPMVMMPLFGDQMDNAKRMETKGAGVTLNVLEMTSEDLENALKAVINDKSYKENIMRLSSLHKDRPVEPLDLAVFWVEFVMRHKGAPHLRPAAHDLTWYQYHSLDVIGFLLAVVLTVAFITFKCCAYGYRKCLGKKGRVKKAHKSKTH

[8] = Drug metabolism in cynomolgus monkey liver microsomes assessed as N-glucuronide-triclocarban formation incubated for 5 mins prior to UDPGA addition measured after 30 mins by LC-UV-ESI-MS/MS analysis; format: ADME, Macaca fascicularis; settings: 0.5 h
Procedure, shortened: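 TCC was incubated at 10 µM (2% DMSO) in 100 mM phosphate pH 7.4 with alamethicin-treated microsomes or Supersomes, 10 mM MgCl2 and 10 mM saccharolactone. After 5 min pre-incubation at 37 °C, UDPGA was added to start the reaction. Protein was raised up to 2 mg/mL. Samples were quenched in ACN with 1 µM DCC internal standard, centrifuged, and N-glucuronides detected by LC-ESI-MS/MS in SRM mode.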

Q: For `O=C(Nc1ccc(Cl)cc1)Nc1ccc(Cl)c(Cl)c1` [TRICLOCARBAN], which dose excreted [1] is on record?
A: Its dose excreted is 25%.

Q: What about the Drug metabolism [2] of the same compound?
A: The Drug metabolism was “metabolite_not_detected”.

Q: What about the Drug metabolism [3] of the same compound?
A: Its Drug metabolism is “metabolite_not_detected”.

Q: What about the Drug metabolism [4] of the same compound?
A: The Drug metabolism was “metabolite_not_detected”.

Q: What about the Drug excretion [5] of the same compound?
A: The Drug excretion was “metabolite_detected”.

Q: What about the Drug excretion [6] of the same compound?
A: The Drug excretion was “metabolite_detected”.

Q: And the Drug metabolism [7]?
A: The Drug metabolism was “metabolite_not_detected”.

Q: And the Drug metabolism [8]?
A: The Drug metabolism was “metabolite_detected”.
